Results on seven compounds are retold here after paper PMC3505964 (Nucleic Acids Research, 2012).

As usually defined, the pKa is the pH at which an ionisable group is half protonated.

In series [1] the test system is avian myeloblastosis virus reverse transcriptase (AMV-RT). Description: MALDI-TOF analysis of primer extension products, AMV-RT. Particulars: 1 mM each dNTP, 20-mer products. Type of series: biochemical.
In series [2] the target is T1, human DNA polymerase β (Homo sapiens, UniProt P06746). The series can be described thus: MALDI-TOF analysis of primer extension products, pol β. It is filed as biochemical. The conditions noted are these: 1 mM each dNTP, 19-mer and 20-mer products. An outline of the steps: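 Unlabelled 16-mer primer (10 pmol) annealed to a 25-mer template (20 pmol; 2′-O-methylguanosine or 8-nitro-2′-O-methylguanosine) at 70°C for 20 min, then room temperature for 15 min. Final pol β was 750 nM, with 1 mM each dNTP. Incubated 37°C for 60 min, stopped at 90°C for 5 min. Desalted on C18 tips (0.1 M TEAA pH 7.0), eluted in 3-HPA/ammonium citrate matrix. Products assigned by calculated m/z against a 20-mer standard mix.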

A short description of series [3]: pKa determination from pH-dependent UV absorption. Type of series: physicochemical. Particulars: 25 °C; for pKa (deprotonation at N1): free nucleoside.
For series [4], the system named is avian myeloblastosis virus reverse transcriptase (AMV-RT). Description: PAGE analysis of primer extension reactions, AMV-RT. It is filed as biochemical. Particulars: single dNTPs.
Series [5] addresses T1, human DNA polymerase β. The series can be described thus: PAGE analysis of primer extension reactions, pol β. Type of series: biochemical.
For series [6] the following is noted: cited from earlier work.
For series [7] the following is noted: free nucleoside; cited from earlier work.

For “5′-TCANCATTGGGAGTCGACATAGCGC–3′ [control template]”, the entries for the “nucleotide incorporated opposite X in extended products” value (in series [1]; at human DNA polymerase β [2]) were “predominantly dC” and “only dC”, respectively.
With `CO[C@@H]1[C@H](O)[C@@H](CO)O[C@H]1n1c([N+](=O)[O-])nc2c(=O)[nH]c(N)nc21` [Compound 6b, 8-Nitro-2′-O-methylguanosine], in series [3], the “pKa (deprotonation at N1)” value is listed as 8.3.
“5′-TCANCATTGGGAGTCGACATAGCGC–3′ [8-nitroG template]”: the “single dNTP most preferentially inserted” value in series [4] is “dATP”. The “dCTP incorporation, level relative to the control” value at human DNA polymerase β [5] (single dCTP) is recorded as less than 20%. Further, the “increase of dTTP incorporation relative to control” value on human DNA polymerase β [5] (single dTTP, from a low level) is “around 2 fold”.
As for `Nc1nc2c(nc([N+](=O)[O-])n2[C@@H]2O[C@H](CO)[C@@H](O)[C@H]2O)c(=O)[nH]1` [Compound 6a, 8-Nitroguanosine], the “pKa (deprotonation at N1)” value in series [3] amounted to 8.4. Further, in series [6] (pH 7 and 37°C, ref one published study), the “half-life (hydrolytic stability)” value was 0.21 days.
On to GCGTACG**CATGCG [ODN4], for which the “pKa of 8-nitro-2′-O-methylguanosine within the single-stranded oligonucleotide” value in series [3] (single-stranded ODN GCGTACG**CATGCG) came out at 9.1.
For the compound `Nc1nc2c(nc([N+](=O)[O-])n2C2OC(CO)C(O)C2F)c(=O)[nH]1` (centres unmarked) [2′-fluoro, reference compound], the “half-life (depurination)” value in series [6] (pH 7.4) is on record as 72 days.
As for `Nc1nc2c(ncn2[C@@H]2O[C@H](CO)[C@@H](O)[C@H]2O)c(=O)[nH]1` [guanosine], in series [7], the pKa was 9.4.
